Test results as given in the EternaBench riboswitch data.

Tested on: MS2 coat protein
Experiment: apparent Kd, MS2 coat protein; higher = weaker binding; RNA-MaP array; FMN 200 µM where present
Method in brief: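 Apparent Kd: the median of filtered binding-curve fits from single clusters. Designs were transcribed on Illumina sequencing-chip clusters by stalled E. coli RNA polymerase and titrated with SNAP-549-labelled MS2 coat protein from 0.7 or 1.5 nM, doubling to 3 µM, in 100 mM Tris-HCl pH 7.5, 80 mM KCl, 4 mM MgCl2, BSA, DTT, yeast tRNA and Tween-20. Each series ran without and then with constant ligand, and green signal was normalised to red-channel RNA signal and control-cluster median Fmax.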

[1] = designed as: OFF switch for flavin mononucleotide, no ligand
[2] = ligand present: flavin mononucleotide, designed as: OFF switch for flavin mononucleotide
[3] = designed as: ON switch for flavin mononucleotide, no ligand
[4] = ligand present: flavin mononucleotide, designed as: ON switch for flavin mononucleotide

Row | Sequence | apparent Kd [1] [nM] | apparent Kd [2] [nM] | apparent Kd [3] [nM] | apparent Kd [4] [nM]
1 | GCAUGGUAUGAGAAGGCAUAUUUAAUCUAACAUCAUGUUUACAUGAGGAUCACCCAUGUUACCAAUGAGGAUAUCAUACCGUGC | 9.67 | 9.8 | – | –
2 | GCUAUGUCAGGAUAUUGAUCGUGAUCGGAAAUGAUCGUGAUCGAGAAGGGACAUGAGGAUCACCCAUGUGUAGU | 166 | 492 | – | –
3 | UCAUCAGCGGGCGGGUCGGUUGGACAUGAGGAUCACCCAUGUAGAAGGACCGGUGGACUCCGGCGGUAGGAUAUACAUUUGGUG | 16.1 | 26.3 | – | –
4 | UUGGAAAACAUGAGGAUCACCCAUGUGAAGCCGGCUAGUACACAGGAUAUCCAGAACGCCGAGUUGGAGAAGGGUGAUCAGUCG | – | – | 38 | 80.4
5 | AACAAUAAGGAGGAUAUCGUAUCGGAAACGAUACGAGAAGGCUUAACAUGAGGAUCACCCAUGUUCCUCAAUAA | 31.6 | 60 | – | –
6 | AAGCCCUGAGGAUAUCCCAACUCGCACAUGAGGAUCACCCAUGUCCUUCUCUGGGUUUCGGGAGAAGGCAGGUCUC | 348 | 161 | – | –
7 | AAGGGUACUUUCGGAACGACAUGAGGAUCACCCAUGUAUACUGAGGAUAUCUACUACUAAGGACGGGAGAAGGCAGUGUAAUGU | 18 | 20.3 | – | –
8 | UGGUACAUCGGAGGAUAUCAUGUAGAUACAUGAGGAUCACCCAUGUCGUACGAUAGUACGGAGAUUGAGAAGGCCGAUGUACCU | – | – | 30.5 | 16.6
9 | GGAGCACACAUUAACAUGAGGAUCACCCAUGUCAAAAGACAUGAGGAUAUGGAUCCGAAAAGCAUCCAGAAGGCAUGGUGCUCC | – | – | 567 | 184
10 | AAGUACCGGUGAGGAUAUUUUUAAUAGAACUUUAUGAUAUACAUGAGGAUCACCCAUGUUACUUUAAAGAAGGCAUCGGAUUAA | 18 | 14.8 | – | –
11 | UAUACAAACGAAGGAUAUGGAUACAUGAGGAUCACCCAUGUAUGUAUGAUGAUCUAGAAAAUGGGCCAGAAGGUCGUGAUUAUU | 22.6 | 62.7 | – | –
12 | UCAGAUGUACAUGAGGAUCACCCAUGUCAUAUGCCCGUGACACAGGAUAUCCAGGAUAGGCCAAAGGAGAAGGGUGAUCCGCGG | – | – | 103 | 158
13 | AAAAAACAUGAGGAUCACCCAUGUAAAAAAAUCACAGGAUAUAAGGUCGCGAAAGCGACCUUAGAAGGGUGAUCAA | – | – | 443 | 105
14 | AUGCUAGUGUGAGGAUAUUAUUGACAUGAGGAUCACCCAUGUGUGAGUCCAACAUGAGCUACAGUUAAGAAGGUACAUUAGCAU | 45.5 | 38.1 | – | –
15 | GCCGUGAUAGCAGGAUAUGCUCCGGUUGCUCAUACAUGAGGAUCACCCAUGUCACGUGCGGUGGUGCAGAAGGGUUGAAGCGAU | – | – | 764 | 209
16 | CGGAUGUCAGGAUAUACGAACAUGUCGCCAGAUGUCAUGGUACAUGAGGAUCACCCAUGUAGAAGGGAGGUGGU | 160 | 331 | – | –
17 | CACCGUAACUGAGGAUAUCAAACAUGAGGAUCACCCAUGUAAUAAAUGAGAAUUUCGAAUGUACCUGAGAAGGCAGAAACCGGC | 38 | 48.3 | – | –
18 | AGUGUGUUAGGAUAUCGGAUAUGCUGGAGGAGGUGGAUUUACGAGAAGGAACAUGAGGAUCACCCAUGUAGGAG | 37.1 | 35.6 | – | –
19 | CAGAAGUCAGGAUAUCCUGCUCGUCACUUGCGUGAUGAGUAGGAGAAGGGACAUGAGGAUCACCCAUGUAAAGU | 68.9 | 95 | – | –
20 | CCAAGCUGUGUGAGGAUAUGCUGGUCGAAAGAUCAGCAGAAGGCACAUGAGGAUCACCCAUGUGAAAAGCUUGG | 18.3 | 50.9 | – | –
21 | CACUGCAAUGUAGGAUAUCGACUGGAUAACAGUCGAGAAGGACAUGAGGAUCACCCAUGUACUUUGAGUGAAUAAUAAGCAGUG | 16.5 | 59.7 | – | –
22 | UUGGACGUCGUCGGAUAUGUAGGAUAUUCCUACAUGAGGAUCACCCAUGUUGACAUGGAAGAAGGACAGAAGGACGAUGUCCAU | – | – | 83 | 4.6
23 | AUCCCGAUAGUAGGAUAUUUCUGCAGUUGUGGUUAGAUCGCCCUACAUGAGGAUCACCCAUGUAGAGAGAAGGACUGUGGUUAU | 5.7 | 8.54 | – | –
24 | GUAGUGUAUGUAGGAUAUGUGAAGGAAACCUUUACAGAAGGACAUGAGGAUCACCCAUGUAUUACAGUCAGCAAUCUGACUGUU | 28.4 | 107 | – | –
25 | AAUAACAGAGGAUAUACUAUUUUAUGUGUUUGUUGUUUUGAACAUGAGGAUCACCCAUGUAGAAGGCUGAUUGA | 42.6 | 45.3 | – | –
26 | AGCUGUGGCCGAGGAUAUCUGAACUCAAUAACCGAAAUAUAAUCGGACAUGAGGAUCACCCAUGUAGAGAAGGCGGUCUCAGCA | 34 | 56.5 | – | –
27 | UCGACCAGCGCCAGUCGAACAUGAGGAUCACCCAUGUACUCCAGAAGGCCGCCCAAGAACGGAGUGGAGGAUAUGGAGGUUCUC | – | – | 37.7 | 33.2
28 | CCGGAAAUGGAGGAUAUAGGAGUCGAUAGACACCUAGAAGGUCAGACAUGAGGAUCACCCAUGUGUCCUACCGG | 17.2 | 21.8 | – | –

Row | Sequence | apparent Kd [1] [nM] | apparent Kd [2] [nM] | apparent Kd [3] [nM] | apparent Kd [4] [nM]
29 | GGCUGGUAGCUAGGAUAUGGGCGGUCACAUGAGGAUCACCCAUGUCAACAUCAAAACCAGAUUAACCAGAAGGAGCUGCGGGUU | – | – | 36 | 37.8
30 | CGCCAUCCCGGUGGCGUGAGGAUACCAGAAGGGACGAUCUCACAUGAGGAUCACCCAUGUUAUAGUCAGGAUAUGGGUUCAUCA | – | – | 88.5 | 12.3
31 | UUUUGGUCAGGAUAUUGUUAGUUUAGUUGUUUGUAUUAGUUCGAGAAGGGACAUGAGGAUCACCCAUGUGAUUU | 99.2 | 102 | – | –
32 | ACAUGUACAGAGGAUAUGCGCCUUGGCAACGGUGUAGAAGGCUGAACAUGAGGAUCACCCAUGUGCAAUCCAGC | 28.4 | 146 | – | –
33 | GUGCCUUGGGAGAAGGCCCAAUGUAAAGCAUAGGGAGGAUAUUCAUAUAAUAAAUAAACAUGAGGAUCACCCAUGUGGCACAAA | – | – | 831 | 48.5
34 | AUUCCCGGUGUUAGGAUAUCCAACGCCCACGCGAUGGAGAAGGGACAUGAGGAUCACCCAUGUAGAGCUGCAUC | 14.3 | 14.5 | – | –
35 | UGUCCAUAGCAGAAGGCAUGUCAAAAGACAUGAGGAUCACCCAUGUAAACAUGAGGAUAUGCUAUGGACUAAGAGCGAAAGCUC | 8.57 | 5.66 | – | –
36 | GUUGCACAAGUUAACAUGAGGAUCACCCAUGUCAAAAGACAUGAGGAUAUGGAUGUGAAGAUAAUCCAGAAGGCAUAAUGCUAA | – | – | 596 | 129
37 | GUAUUAAAGAUCCAUUUAUACAACAUGAGGAUCACCCAUGUGCAGGAUAUCGUGUGUUUUAUAUUCGAGAAGGGCAAAUUCAUU | 50.7 | 105 | – | –
38 | UGUACUAUAAGGUUAAUUGUAUAUUGAGAAGGCAUACACAUGAGGAUCACCCAUGUAACAUGGAAUGAGGAUAUCAUUAUGUAC | – | – | 17.3 | 14.4
39 | AACAUGGUAUCAGGAUAUGGGUGUCACAACCACUCAGAAGGGAUACCGAUGACAUGAGGAUCACCCAUGUCGCUAUUUACCUGU | – | – | 17.2 | 7.98
40 | UAGUAGUGAGGAUAUACAUGGAUAUACAUUCAUGUGGACCUACAUGAGGAUCACCCAUGUAGAAGGCACUACUA | 41.9 | 91.4 | – | –
41 | UAUCUAUUUAUGGGAUUAGAAUAUGAGGAUAUCAUUUUUUUAUACAUGAGGAUCACCCAUGUUUCUGAGAAGGCAUAUUUAAUA | – | – | 16.9 | 5.72
42 | AGGGCGAAAUGGCUCUAUGAGAUGAGAAGGGUAGGAGGGUGGAAGUACAUGAGGAUCACCCAUGUACAGGAUAUCAUGCCGAUU | 6.42 | 6.4 | – | –
43 | AGCUGUGGCCGAGGAUAUCUGAACUUUCAAACCGAAAUAUAAUCGGACAUGAGGAUCACCCAUGUAGAGAAGGCGGUCUCAGCA | 16 | 13.6 | – | –
44 | CUGAGCUGAGGAUAUACAUGAGGAUCACCCAUGUGUUCCAGCUUGCGUACAGGCAGAUGUAGAAGGCAGUUCGG | 41.4 | 102 | – | –
45 | UGGUCAUGAUCAGGAUAUUAACAUGGGCUACAUUAAGAAGGGAUAGUGAGAUACGAACUGAAACAUGAGGAUCACCCAUGUGUU | – | – | 170 | 107
46 | GGGAGUGGAGGGAAUAACAUGAGGAUCACCCAUGUAUGGGAGAGAAGGCAGAUUGGAGGGCGAUCUGAGGAUAUUUAGACUCUU | – | – | 13.1 | 10.7
47 | UUGGACGUCGUAGGAUAUGUAGGAUAUUCCUACAUGAGGAUCACCCAUGUUGACAUGGAAGAAGGACAGAAGGCCGAUGUCCAU | – | – | 409 | 4.87
48 | UAACCACAUGAGGAUCACCCAUGUGAGGAUAUGUCCAUAUUCGGCAAAUCGGAUAUGGACAGAAGGCACACCGG | 41.6 | 68.7 | – | –
49 | AGGAGGUCAGGAUAUGCAUGGCGGGACUUGCGUCGUGGCGUGCAGAAGGGACAUGAGGAUCACCCAUGUGGAGC | 66.4 | 106 | – | –
50 | CUUUAGUGAGGAUAUCAGUAGUAAUACAAUAGUAUUACUGCUGAGAAGGCACAUGAGGAUCACCCAUGUUCCUC | 38.1 | 169 | – | –
51 | ACAUGCUGCCGGCAGGAUAUCGCUUGGCGGACAUGAGGAUCACCCAUGUGAGAAAGUCGCGCGCGCGAGAAGGGCCAUGGUAUCAG | – | – | 98.2 | 80
52 | UGAUAGGACAGAGGAUAUACAGAUAGGAUCUACUAUCCUCCUUAAAUAACAUGAGGAUCACCCAUGUAGAAGGCUGUCCUAUCU | 26.5 | 182 | – | –
53 | GGGUACAACGGAGGAUAUCAUGUAAAUACAUGAGGAUCACCCAUGUCGAUGGAGACAUCGGAGAUUGAGAAGGCCGAUGUACCG | – | – | 160 | 8.88
54 | AUGUGUCUUCGCGUCCUGCCCGGACAUGAGGAUCACCCAUGUAGAAGGCGGUGGCAAUGCUAGACCGAGGAUAUACAUGCAAAC | 17.8 | 51.3 | – | –
55 | AUACGAAAGAUAGGAUAUACUGAGGUUGAAUGGGUAGAAGGAUCGAUAGUGGAGAAGACAUGAGGAUCACCCAUGUUGUGGAUU | – | – | 681 | 217
